Test results taken from ChEMBL document CHEMBL4680083, “Identification of Tricyclic Agonists of Sphingosine-1-phosphate Receptor 1 (S1P) Employing Ligand-Based Drug Design” (J Med Chem, 2016).

What was measured:
[1] = target: Sphingosine 1-phosphate receptor 3 (Homo sapiens, UniProt Q99500); experiment: Agonist activity at human S1P3 expressed in CHO cell membranes assessed as stimulation of [35S]-GTPgamma-S binding measured after 45 mins by liquid scintillation counting method; design: species or system Cell membrane
Sphingosine 1-phosphate receptor 3, sequence (Q99500 whole entry): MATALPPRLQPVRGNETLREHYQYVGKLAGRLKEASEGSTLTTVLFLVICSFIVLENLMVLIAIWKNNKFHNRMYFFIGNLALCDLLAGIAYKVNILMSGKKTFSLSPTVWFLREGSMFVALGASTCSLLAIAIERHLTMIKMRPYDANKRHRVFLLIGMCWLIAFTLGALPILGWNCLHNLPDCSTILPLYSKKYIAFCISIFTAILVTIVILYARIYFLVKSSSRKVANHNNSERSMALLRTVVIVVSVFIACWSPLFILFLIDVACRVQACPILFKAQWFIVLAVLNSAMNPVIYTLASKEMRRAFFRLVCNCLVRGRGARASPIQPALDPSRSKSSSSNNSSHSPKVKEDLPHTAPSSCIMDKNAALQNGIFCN

[2] = Plasma concentration in Lewis rat at 1 mg/kg, po measured at 4 hr; assay type: ADME, organism-based; details: Lewis, plasma
In short: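 Lewis rats received a single oral 1.0 mg/kg dose as solution or suspension in PEG300. Blood was drawn retro-orbitally under isoflurane at 4 h and 24 h, within the blood lymphocyte reduction study. n = 3−4 per group, group mean reported.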

Rattus norvegicus [3] = experiment: Reduction in circulating lymphocytes count in Lewis rat blood assessed as effective dose administered orally measured at 4 to 24 hrs by hematology analyzer based analysis; assay type: functional; details: po, time 4-24 hrs
Rattus norvegicus [4] = experiment: Reduction in circulating lymphocytes count in Lewis rat blood administered orally measured at 4 to 24 hrs by hematology analyzer based analysis; assay type: functional, organism-based
In short: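 Lewis rats were given an oral dose as a solution or suspension in PEG300, with controls receiving vehicle only. Blood was taken by retro-orbital bleeding under isoflurane at 4 and 24 h. Lymphocytes were counted on a hematology analyzer. Reduction is relative to the vehicle group, averaged over the animals in each group (n = 3−4).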

[5] = target: T1, Sphingosine 1-phosphate receptor 1 (Homo sapiens, UniProt P21453); experiment: Binding affinity to human S1P1
T1 sequence (P21453 whole entry): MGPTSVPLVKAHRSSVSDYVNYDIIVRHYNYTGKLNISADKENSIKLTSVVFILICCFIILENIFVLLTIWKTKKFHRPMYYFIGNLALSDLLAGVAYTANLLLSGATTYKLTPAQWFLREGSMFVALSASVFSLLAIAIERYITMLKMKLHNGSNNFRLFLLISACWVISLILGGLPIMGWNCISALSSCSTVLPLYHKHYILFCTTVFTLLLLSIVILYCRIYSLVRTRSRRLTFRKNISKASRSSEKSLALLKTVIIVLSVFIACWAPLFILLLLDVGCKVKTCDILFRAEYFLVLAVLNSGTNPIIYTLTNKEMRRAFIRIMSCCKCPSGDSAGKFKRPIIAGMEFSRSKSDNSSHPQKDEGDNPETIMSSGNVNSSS

[6] = target: T1, Sphingosine 1-phosphate receptor 1; experiment: Agonist activity at human S1P1 expressed in CHO cell membranes assessed as stimulation of [35S]-GTPgamma-S binding measured after 45 mins by liquid scintillation counting method relative to control; details: Cell membrane, filed as agonist
In short: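 S1P1/CHO cell membranes at 3 μg protein/well with 3-fold compound dilutions. [35S]GTPγS 0.2 nM final, 45 min at room temperature. Filter-plate capture, water washes, scintillation counting. EC50 taken at 50% of each compound's own Ymax.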

[7] = target: T1, Sphingosine 1-phosphate receptor 1; experiment: Agonist activity at human S1P1 assessed as stimulation of cAMP accumulation relative to control; assay type: functional; details: filed as agonist
[8] = Protein binding in mouse assessed as bound fraction; assay type: ADME; details: read-out: PB (converted)
[9] = Protein binding in rat assessed as bound fraction; assay type: ADME; details: read-out: PB (converted)
Cytochrome P450 1A2 = target: T2, Cytochrome P450 1A2 (Homo sapiens, UniProt P05177); experiment: Inhibition of CYP1A2 (unknown origin); assay type: ADME
T2 sequence (P05177 whole entry): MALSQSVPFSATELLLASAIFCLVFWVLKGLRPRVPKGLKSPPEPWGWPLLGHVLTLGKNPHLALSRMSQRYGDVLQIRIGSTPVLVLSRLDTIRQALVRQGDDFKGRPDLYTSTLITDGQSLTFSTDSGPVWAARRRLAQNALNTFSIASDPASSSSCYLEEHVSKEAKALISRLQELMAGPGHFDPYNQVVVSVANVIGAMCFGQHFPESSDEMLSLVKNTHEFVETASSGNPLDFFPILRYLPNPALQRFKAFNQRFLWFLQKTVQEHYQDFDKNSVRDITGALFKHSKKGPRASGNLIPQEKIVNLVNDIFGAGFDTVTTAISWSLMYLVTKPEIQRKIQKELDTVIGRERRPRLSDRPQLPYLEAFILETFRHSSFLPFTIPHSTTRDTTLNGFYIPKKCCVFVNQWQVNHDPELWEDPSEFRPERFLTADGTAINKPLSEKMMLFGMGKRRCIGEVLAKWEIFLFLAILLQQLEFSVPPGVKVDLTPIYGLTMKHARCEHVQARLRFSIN

Cytochrome P450 2C9 = Cytochrome P450 2C9 (Homo sapiens, UniProt P11712); experiment: Inhibition of CYP2C9 (unknown origin); assay type: ADME
Cytochrome P450 2C9, sequence (P11712 whole entry): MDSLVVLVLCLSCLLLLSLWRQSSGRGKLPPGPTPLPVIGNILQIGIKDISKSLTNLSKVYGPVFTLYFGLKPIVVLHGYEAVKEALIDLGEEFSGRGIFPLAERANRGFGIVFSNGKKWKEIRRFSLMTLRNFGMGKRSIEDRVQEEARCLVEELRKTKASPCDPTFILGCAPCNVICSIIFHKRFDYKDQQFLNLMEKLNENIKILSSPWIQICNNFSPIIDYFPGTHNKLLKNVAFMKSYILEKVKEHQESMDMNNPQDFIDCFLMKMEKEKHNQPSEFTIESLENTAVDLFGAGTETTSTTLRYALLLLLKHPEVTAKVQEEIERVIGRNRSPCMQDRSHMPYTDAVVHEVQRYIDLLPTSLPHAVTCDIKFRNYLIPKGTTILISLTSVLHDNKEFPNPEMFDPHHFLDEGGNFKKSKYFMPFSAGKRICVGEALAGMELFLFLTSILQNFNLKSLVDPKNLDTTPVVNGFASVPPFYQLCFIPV

Cytochrome P450 2C19 = Cytochrome P450 2C19 (Homo sapiens, UniProt P33261); experiment: Inhibition of CYP2C19 (unknown origin); assay type: ADME
Cytochrome P450 2C19, sequence (P33261 whole entry): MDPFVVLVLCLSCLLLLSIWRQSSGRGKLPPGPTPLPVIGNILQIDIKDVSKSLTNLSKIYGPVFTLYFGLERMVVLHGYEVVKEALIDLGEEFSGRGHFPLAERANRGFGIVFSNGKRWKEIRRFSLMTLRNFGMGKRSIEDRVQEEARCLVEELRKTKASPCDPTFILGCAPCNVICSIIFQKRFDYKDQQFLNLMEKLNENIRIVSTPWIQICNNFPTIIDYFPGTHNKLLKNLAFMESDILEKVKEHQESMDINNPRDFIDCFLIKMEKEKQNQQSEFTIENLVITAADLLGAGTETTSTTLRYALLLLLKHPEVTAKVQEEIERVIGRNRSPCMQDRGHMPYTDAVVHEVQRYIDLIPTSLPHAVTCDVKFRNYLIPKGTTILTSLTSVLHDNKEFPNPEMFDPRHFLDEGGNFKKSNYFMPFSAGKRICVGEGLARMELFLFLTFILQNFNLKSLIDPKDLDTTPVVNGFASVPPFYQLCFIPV

Cytochrome P450 2D6 = Cytochrome P450 2D6 (Homo sapiens, UniProt P10635); experiment: Inhibition of CYP2D6 (unknown origin); assay type: ADME
Cytochrome P450 2D6, sequence (P10635 whole entry): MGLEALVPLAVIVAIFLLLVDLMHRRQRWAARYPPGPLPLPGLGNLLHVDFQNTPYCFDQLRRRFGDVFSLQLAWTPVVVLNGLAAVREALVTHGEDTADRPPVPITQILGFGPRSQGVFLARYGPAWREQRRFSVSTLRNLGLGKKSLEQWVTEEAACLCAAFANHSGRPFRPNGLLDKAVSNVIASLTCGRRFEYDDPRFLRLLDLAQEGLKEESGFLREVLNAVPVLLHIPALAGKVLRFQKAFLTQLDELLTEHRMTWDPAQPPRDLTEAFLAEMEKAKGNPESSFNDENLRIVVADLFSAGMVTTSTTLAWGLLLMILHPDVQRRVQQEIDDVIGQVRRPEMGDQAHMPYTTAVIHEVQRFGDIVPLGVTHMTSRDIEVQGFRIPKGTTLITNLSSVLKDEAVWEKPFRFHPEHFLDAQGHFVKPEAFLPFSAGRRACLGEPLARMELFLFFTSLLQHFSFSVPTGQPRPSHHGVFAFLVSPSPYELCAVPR

[10] = Permeability of compound at pH 7.7 by PAMPA; assay type: ADME; details: read-out: permeability
[11] = Metabolic stability in human assessed as half-life; assay type: ADME
[12] = Metabolic stability in mouse assessed as half-life; assay type: ADME
[13] = Cmax in cynomolgus monkey at 0.5 mg/kg, po or 0.5 mg/kg, iv; assay type: ADME, organism-based, Macaca fascicularis; design: dose 0.5 mg/kg; details: in vivo
[14] = Tmax in mouse at 5 mg/kg, po or 2 mg/kg, iv; assay type: ADME, organism-based; details: in vivo
[15] = Tmax in cynomolgus monkey at 0.5 mg/kg, po or 0.5 mg/kg, iv; assay type: ADME, organism-based, Macaca fascicularis; details: in vivo
[16] = Tmax in dog at 0.1 mg/kg, po or 0.1 mg/kg, iv; assay type: ADME, organism-based, Canis lupus familiaris; details: in vivo
[17] = AUC in mouse at 5 mg/kg, po; assay type: ADME, organism-based; design: dose 5 mg/kg; details: in vivo
[18] = AUC in rat at 1 mg/kg, po; assay type: ADME, organism-based; design: dose 1 mg/kg; details: in vivo
[19] = AUC in cynomolgus monkey at 0.5 mg/kg, po; assay type: ADME, organism-based, Macaca fascicularis; design: dose 0.5 mg/kg; details: in vivo
[20] = AUC in dog at 0.1 mg/kg, po; assay type: ADME, organism-based, Canis lupus familiaris; design: dose 0.1 mg/kg; details: in vivo
[21] = Half-life in mouse at 5 mg/kg, po or 2 mg/kg, iv; assay type: ADME, organism-based; details: in vivo
[22] = Half-life in dog at 0.1 mg/kg, po or 0.1 mg/kg, iv; assay type: ADME, organism-based, Canis lupus familiaris; details: in vivo
[23] = Clearance in rat at 1 mg/kg, po or 1 mg/kg, iv; assay type: ADME, organism-based; details: in vivo
[24] = Clearance in cynomolgus monkey at 0.5 mg/kg, po or 0.5 mg/kg, iv; assay type: ADME, organism-based, Macaca fascicularis; details: in vivo
[25] = Volume of distribution at steady state in mouse at 5 mg/kg, po or 2 mg/kg, iv; assay type: ADME, organism-based; details: in vivo, read-out: Vdss
[26] = Oral bioavailability in mouse at 5 mg/kg; assay type: ADME, organism-based; details: in vivo
[27] = Oral bioavailability in rat at 1 mg/kg; assay type: ADME, organism-based; details: in vivo
[28] = Oral bioavailability in dog at 0.1 mg/kg; assay type: ADME, organism-based, Canis lupus familiaris; details: in vivo
Rattus norvegicus [29] = experiment: Antiarthritic activity in Lewis rat model of Complete Freund's adjuvant-induced arthritis assessed as reduction in paw swelling at 0.1 mg/kg, po qd administered for 21 days after CFA injection and measured weekly three times upto day 21 by water displacement plethysmometry; assay type: functional; design: scale not given: the % may be the effect or the level left; details: time 21 day
In short: (§1)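 Male Lewis rats, 200−225 g, n = 8 per group. Immunized at the tail base with 100 μL of 10 mg/mL ground Mycobacterium butyricum in incomplete Freund's adjuvant. Oral dosing once daily in PEG300 vehicle from the day of immunization for 21 days, at 0.03, 0.1 or 1.0 mg/kg. Dexamethasone 0.1 mg/kg PO QD as positive control. Paw volume by water displacement plethysmometry, day 7 to day 21.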

Rattus norvegicus [30] = experiment: Antiarthritic activity in Lewis rat model of Complete Freund's adjuvant-induced arthritis assessed as effective dose causing reduction in paw swelling administered orally once daily for 21 days after CFA injection and measured weekly three times upto day 21 by water displacement plethysmometer; assay type: functional; details: po, 504 h, time 21 day; in short: as §1
Rattus norvegicus [31] = experiment: Antiarthritic activity in Lewis rat model of Complete Freund's adjuvant-induced arthritis assessed as reduction in paw swelling administered orally once daily for 21 days after CFA injection and measured weekly three times upto day 21 by water displacement plethysmometer; assay type: functional, organism-based; details: 504 h; in short: as §1

O=C(O)C1CN(Cc2ccc3c(c2)CCc2c-3noc2-c2onc(-c3ccccc3)c2C(F)(F)F)C1
EC50 [1]: 4.4 µM | concentration at 4 h [2]: 55 nM | ED50 (Rattus norvegicus [3]): 0.05 mg/kg | EC50 (Rattus norvegicus [4]): 2.5 nM | IC50 [5]: 0.38 nM | Emax [6]: 95% | Emax [7]: 93% | fraction unbound [8]: 0.007 | fraction unbound [9]: 0.004 | IC50 (Cytochrome P450 1A2): > 40 µM | IC50 (Cytochrome P450 2C9): > 40 µM | IC50 (Cytochrome P450 2C19): > 40 µM | IC50 (Cytochrome P450 2D6): > 40 µM | Papp [10]: 28 ×10⁻⁶ cm/s | half-life [11]: > 120 min | half-life [12]: > 120 min | Cmax [13]: 410 nM | Tmax [14]: 3 h | Tmax [15]: 4 h | Tmax [16]: 8 h | AUC [17]: 30.3 µM·h | AUC [18]: 1.5 µM·h | AUC [19]: 3.4 µM·h | AUC [20]: 2.3 µM·h | half-life [21]: 900 min | half-life [22]: 1390 min | clearance [23]: 8.5 mL/min/kg | clearance [24]: 2.4 mL/min/kg | Vd [25]: 2.2 L/kg | F [26]: 80% | bioavailability [27]: 43% | bioavailability [28]: 95% | Activity (Rattus norvegicus [29]): >50% | ED50 (Rattus norvegicus [30]): 0.09 mg/kg | EC50 (Rattus norvegicus [31]): 24 nM
